The target of one experiment is Sphingosine kinase 1 (Homo sapiens, UniProt Q9NYA1). The experiment is described as follows: Inhibition of GST-tagged full length human recombinant SPHK1 expressed in baculovirus using sphingosine as substrate preincubated for 10 mins measured after 1 hr by ADP-quest assay.
The target in a further experiment is T1, Sphingosine kinase 2 (Homo sapiens, UniProt Q9NRA0).
T1 sequence (Q9NRA0 whole entry): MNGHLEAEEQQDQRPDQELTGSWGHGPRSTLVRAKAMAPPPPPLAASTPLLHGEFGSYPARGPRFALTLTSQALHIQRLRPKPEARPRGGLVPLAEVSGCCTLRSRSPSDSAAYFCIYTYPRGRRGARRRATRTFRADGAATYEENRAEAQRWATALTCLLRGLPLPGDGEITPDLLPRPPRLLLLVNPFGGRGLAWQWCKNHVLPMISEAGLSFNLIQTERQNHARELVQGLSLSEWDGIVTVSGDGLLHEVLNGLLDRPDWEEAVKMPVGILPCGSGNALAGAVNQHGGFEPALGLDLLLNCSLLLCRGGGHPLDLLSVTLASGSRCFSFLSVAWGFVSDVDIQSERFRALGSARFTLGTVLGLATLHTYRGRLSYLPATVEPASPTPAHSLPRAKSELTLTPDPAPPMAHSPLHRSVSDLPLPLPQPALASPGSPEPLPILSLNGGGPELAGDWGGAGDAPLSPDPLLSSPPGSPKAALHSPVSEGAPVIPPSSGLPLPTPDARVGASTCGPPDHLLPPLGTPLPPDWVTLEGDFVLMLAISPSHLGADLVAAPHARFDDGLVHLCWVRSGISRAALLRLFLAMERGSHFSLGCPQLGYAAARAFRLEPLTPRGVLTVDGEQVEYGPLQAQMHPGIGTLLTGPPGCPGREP
The experiment is described as follows: Inhibition of GST-tagged full length human recombinant SPHK2 expressed in baculovirus using sphingosine as substrate preincubated for 10 mins measured after 1 hr by ADP-quest assay. The method, boiled down: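 Human recombinant SphK1 or SphK2 with sphingosine substrate and ATP, tested in 384-well format. Enzyme was preincubated with compound for 10 min, then the reaction ran at 28 °C for 1 h. ADP Quest reagents A and B were added for 30 min at room temperature. Fluorescence was read at Ex 530/Em 590 nm. Values are mean of n = 3 in triplicate.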

This is an account of results in ChEMBL document CHEMBL3813598, “Development of hydroxy-based sphingosine kinase inhibitors and anti-inflammation in dextran sodium sulfate induced colitis in mice” (Bioorg Med Chem, 2016).

pIC50: −log10 of the molar value.

Chain of Sphingosine kinase 1 (Q9NYA1 whole entry): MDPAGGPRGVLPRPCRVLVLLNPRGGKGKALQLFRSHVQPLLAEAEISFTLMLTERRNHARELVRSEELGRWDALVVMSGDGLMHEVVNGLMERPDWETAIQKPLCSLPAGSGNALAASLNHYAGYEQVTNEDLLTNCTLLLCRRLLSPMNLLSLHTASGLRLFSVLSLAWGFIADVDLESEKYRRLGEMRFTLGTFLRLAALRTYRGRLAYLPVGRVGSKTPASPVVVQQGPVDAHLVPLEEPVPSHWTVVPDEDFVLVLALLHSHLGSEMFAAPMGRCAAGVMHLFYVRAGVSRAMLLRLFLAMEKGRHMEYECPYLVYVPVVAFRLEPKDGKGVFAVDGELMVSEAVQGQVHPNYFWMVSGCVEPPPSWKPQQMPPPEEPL

As to `O=C(N/N=C/c1cccc(OCc2ccccc2F)c1)c1cc(O)c(O)c(O)c1`, the figures for the pIC50 on Sphingosine kinase 1 and at Sphingosine kinase 2 were < 4.00 and 4.00, respectively.

With `COc1ccccc1COc1cccc(/C=N/NC(=O)c2cc(O)c(O)c(O)c2)c1`, the negative logarithm of the IC50 (pIC50) on Sphingosine kinase 1 was 4.69; at Sphingosine kinase 2 it was 4.71.

Turning to `O=C(N/N=C/c1cccc(OCc2cccc(F)c2)c1)c1cc(O)c(O)c(O)c1`, the pIC50 on Sphingosine kinase 1 and at Sphingosine kinase 2 was < 4.00 each time.

For the compound `O=C(N/N=C/c1cccc(OCc2ccccc2C(F)(F)F)c1)c1ccc(O)c(O)c1`, the pIC50 was 4.81 on Sphingosine kinase 1 and 4.86 at Sphingosine kinase 2.

Consider `COc1ccc(COc2cccc(/C=N/NC(=O)c3cc(O)c(O)c(O)c3)c2)cc1`, for which the negative-log IC50 (pIC50) on Sphingosine kinase 1 and at Sphingosine kinase 2 was < 4.00 in each case.

On to `COc1cccc(COc2cccc(/C=N/NC(=O)c3ccc(O)cc3)c2)c1`, for which the pIC50 on Sphingosine kinase 1 and on Sphingosine kinase 2 was < 4.00 each time.

As to `O=C(N/N=C/c1ccc(OCc2ccccc2)cc1)c1cc(O)c(O)c(O)c1`, the pIC50 at Sphingosine kinase 1 was 4.66; at Sphingosine kinase 2, 4.55.

In the case of `Cc1cccc(COc2cccc(/C=N/NC(=O)c3cc(O)c(O)c(O)c3)c2)c1`, the pIC50 was 4.28 on Sphingosine kinase 1 and 4.10 at Sphingosine kinase 2.

On to `CC(C)(C)c1ccc(COc2cccc(/C=N/NC(=O)c3cc(O)c(O)c(O)c3)c2)cc1`, for which the pIC50 on Sphingosine kinase 1 was 4.45; on Sphingosine kinase 2, 4.21.

In the case of `O=C(N/N=C/c1cccc(OCc2ccc(Cl)cc2)c1)c1cc(O)c(O)c(O)c1`, the pIC50 at Sphingosine kinase 1 is < 4.00; at Sphingosine kinase 2, 4.21.

For the compound `O=C(N/N=C/c1cccc(OCc2ccccc2Cl)c1)c1cc(O)c(O)c(O)c1`, the results for the pIC50 on Sphingosine kinase 1 and at Sphingosine kinase 2 were 4.43 and 4.23, respectively.

Regarding `O=C(N/N=C/c1ccc(OCc2ccccc2C(F)(F)F)cc1)c1ccc(O)cc1`, the negative logarithm of the IC50 (pIC50) at Sphingosine kinase 1 and on Sphingosine kinase 2 was < 4.00 throughout.

As for `COc1ccc(COc2ccc(/C=N/NC(=O)c3cc(O)c(O)c(O)c3)cc2)cc1`, the pIC50 at Sphingosine kinase 1 and at Sphingosine kinase 2 was < 4.00 in each case.

Regarding `O=C(N/N=C/c1ccc(OCc2ccccc2C(F)(F)F)cc1)c1cccc(O)c1`, the pIC50 on Sphingosine kinase 1 and on Sphingosine kinase 2 was < 4.00 each time.

As for `O=C(N/N=C/c1ccc(OCc2cccc(C(F)(F)F)c2)cc1)c1cc(O)c(O)c(O)c1`, the figures for the pIC50 on Sphingosine kinase 1 and on Sphingosine kinase 2 were 4.26 and 4.62, respectively.

For the compound `O=C(N/N=C/c1ccc(OCc2ccccc2C(F)(F)F)cc1)c1ccc(O)c(O)c1`, the pIC50 was 4.78 on Sphingosine kinase 1 and 4.94 on Sphingosine kinase 2.

`COc1cccc(COc2ccc(/C=N/NC(=O)c3cccc(O)c3)cc2)c1`: the pIC50 at Sphingosine kinase 1 and at Sphingosine kinase 2 was < 4.00 throughout.

For the compound `N#Cc1cccc(COc2cccc(/C=N/NC(=O)c3cc(O)c(O)c(O)c3)c2)c1`, the values for the pIC50 on Sphingosine kinase 1 and on Sphingosine kinase 2 were 4.07 and < 4.00, respectively.

For `O=C(N/N=C/c1cccc(OCc2ccccc2C(F)(F)F)c1)c1cccc(O)c1`, the pIC50 at Sphingosine kinase 1 and on Sphingosine kinase 2 was < 4.00 each time.

Consider `N#Cc1ccccc1COc1cccc(/C=N/NC(=O)c2cc(O)c(O)c(O)c2)c1`, for which the pIC50 on Sphingosine kinase 1 was 4.34; on Sphingosine kinase 2 it was 4.16.

As to `O=C(N/N=C/c1cccc(OCc2ccccc2C(F)(F)F)c1)c1cc(O)cc(O)c1`, the pIC50 at Sphingosine kinase 1 and on Sphingosine kinase 2 was < 4.00 throughout.

In the case of `O=C(N/N=C/c1cccc(OCc2cccc(C(F)(F)F)c2)c1)c1cc(O)c(O)c(O)c1`, the negative-log IC50 (pIC50) on Sphingosine kinase 1 and at Sphingosine kinase 2 was < 4.00 throughout.

Turning to `N#Cc1ccc(COc2cccc(/C=N/NC(=O)c3cc(O)c(O)c(O)c3)c2)cc1`, the negative logarithm of the IC50 (pIC50) on Sphingosine kinase 1 was 4.16; at Sphingosine kinase 2, 4.45.

In the case of `O=C(N/N=C/c1ccc(OCc2ccccc2C(F)(F)F)cc1)c1cc(O)cc(O)c1`, the pIC50 on Sphingosine kinase 1 and at Sphingosine kinase 2 was < 4.00 throughout.

Take `O=C(N/N=C/c1ccc(OCc2ccccc2C(F)(F)F)cc1)c1cc(O)c(O)c(O)c1`: the pIC50 at Sphingosine kinase 1 and at Sphingosine kinase 2 was 4.82 each time.

As to `COc1cccc(COc2ccc(/C=N/NC(=O)c3ccc(O)c(O)c3)cc2)c1`, the negative-log IC50 (pIC50) at Sphingosine kinase 1 was 4.60; at Sphingosine kinase 2 it was 4.99.

Turning to `Cc1ccc(COc2cccc(/C=N/NC(=O)c3cc(O)c(O)c(O)c3)c2)cc1`, the pIC50 is 4.34 at Sphingosine kinase 1 and 4.18 at Sphingosine kinase 2.

For the compound `O=C(N/N=C/c1cccc(OCc2cccc(Cl)c2)c1)c1cc(O)c(O)c(O)c1`, the pIC50 on Sphingosine kinase 1 was < 4.00; at Sphingosine kinase 2 it was 4.17.

On to `N#Cc1ccccc1COc1ccc(/C=N/NC(=O)c2cc(O)c(O)c(O)c2)cc1`, for which the pIC50 on Sphingosine kinase 1 is < 4.00; on Sphingosine kinase 2, 4.35.

Take `CCCCCCCCCCCCC/C=C/[C@@H](O)[C@H](CO)N(C)C` [DIMETHYLSPINGOSINE]: the negative-log IC50 (pIC50) at Sphingosine kinase 2 was 4.58.

For `N#Cc1cccc(COc2ccc(/C=N/NC(=O)c3cc(O)c(O)c(O)c3)cc2)c1`, the pIC50 is 4.34 at Sphingosine kinase 1 and 4.65 on Sphingosine kinase 2.

For `COc1cccc(COc2cccc(/C=N/NC(=O)c3cc(O)cc(O)c3)c2)c1`, the negative-log IC50 (pIC50) on Sphingosine kinase 1 and at Sphingosine kinase 2 was < 4.00 in each case.

As for `O=C(N/N=C/c1cccc(OCc2ccccc2C(F)(F)F)c1)c1ccc(O)cc1`, the negative logarithm of the IC50 (pIC50) on Sphingosine kinase 1 and at Sphingosine kinase 2 was < 4.00 in each case.

For the compound `Cc1ccccc1COc1cccc(/C=N/NC(=O)c2cc(O)c(O)c(O)c2)c1`, the pIC50 on Sphingosine kinase 1 is 4.20; at Sphingosine kinase 2 it was 4.09.

With `O=C(N/N=C/c1cccc(OCc2ccccc2)c1)c1cc(O)c(O)c(O)c1`, the pIC50 at Sphingosine kinase 1 was 4.40; at Sphingosine kinase 2, 4.58.

Take `Cc1ccc(COc2ccc(/C=N/NC(=O)c3cc(O)c(O)c(O)c3)cc2)cc1`: the pIC50 on Sphingosine kinase 1 was 4.49; on Sphingosine kinase 2 it was 4.35.

For the compound `O=C(N/N=C/c1cccc(OCc2ccccc2C(F)(F)F)c1)c1cc(O)c(O)c(O)c1`, the negative logarithm of the IC50 (pIC50) on Sphingosine kinase 1 is 4.71; on Sphingosine kinase 2, 4.79.

For the compound `COc1cccc(COc2cccc(/C=N/NC(=O)c3cc(O)c(O)c(O)c3)c2)c1`, the results for the pIC50 on Sphingosine kinase 1 and at Sphingosine kinase 2 were 5.07 and 5.06, respectively.

In the case of `COc1cccc(COc2ccc(/C=N/NC(=O)c3ccc(O)cc3)cc2)c1`, the pIC50 on Sphingosine kinase 1 and at Sphingosine kinase 2 was < 4.00 in each case.

With `O=C(N/N=C/c1cccc(OCc2ccccc2)c1)c1ccc2[nH]cnc2c1`, the pIC50 on Sphingosine kinase 1 and at Sphingosine kinase 2 was < 4.00 throughout.

With `COc1ccccc1COc1ccc(/C=N/NC(=O)c2cc(O)c(O)c(O)c2)cc1`, the pIC50 on Sphingosine kinase 1 is 4.73; at Sphingosine kinase 2, 4.57.

`COc1cccc(COc2cccc(/C=N/NC(=O)c3ccc(O)c(O)c3)c2)c1`: the pIC50 on Sphingosine kinase 1 is 5.30; on Sphingosine kinase 2, 5.34.

Consider `O=C(N/N=C/c1cccc(OCc2ccc(F)cc2)c1)c1cc(O)c(O)c(O)c1`, for which the negative-log IC50 (pIC50) at Sphingosine kinase 1 and on Sphingosine kinase 2 was < 4.00 each time.

On to `CC(C)(C)c1ccc(COc2ccc(/C=N/NC(=O)c3cc(O)c(O)c(O)c3)cc2)cc1`, for which the pIC50 is 4.39 at Sphingosine kinase 1 and 4.36 at Sphingosine kinase 2.

Take `O=C(N/N=C/c1cccc(OCc2cccc3ccccc23)c1)c1cc(O)c(O)c(O)c1`: the pIC50 on Sphingosine kinase 1 is 4.50; on Sphingosine kinase 2 it was 4.39.

On to `N#Cc1ccc(COc2ccc(/C=N/NC(=O)c3cc(O)c(O)c(O)c3)cc2)cc1`, for which the negative-log IC50 (pIC50) at Sphingosine kinase 1 was 4.56; at Sphingosine kinase 2, 4.75.

As for `O=C(N/N=C/c1ccc(OCc2ccc(C(F)(F)F)cc2)cc1)c1cc(O)c(O)c(O)c1`, the pIC50 at Sphingosine kinase 1 is 4.43; on Sphingosine kinase 2 it was 4.81.

`O=C(N/N=C/c1cccc(OCc2ccc(C(F)(F)F)cc2)c1)c1cc(O)c(O)c(O)c1`: the negative-log IC50 (pIC50) on Sphingosine kinase 1 is 4.79; at Sphingosine kinase 2 it was 4.65.
